This is a sample that favours compounds with a hit; in the whole collection about 1.6% have one here.
Arr AP2 block – blocks beta-arrestin peptide binding to AP2 adaptin; FITC-arrestin peptide / GST-AP2 beads, flow cytometry; AP2 beta2 appendage carries R879A mutation; inhibition, % at 10 µM; actives 0.31% (n = 340,000); AID 504490;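 active means inhibition above a set limit, near 3 SD of compounds lacking own fluorescence, cut at about 54% in these data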;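 further: plate controls were DMSO wells for no effect and 5 µM unlabelled arrestin peptide for full effect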
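system = GST-tagged AP2 beta2-adaptin appendage (R879A) on 4 µm glutathione beads | reagent = FITC-labelled arrestin peptide probe, 50 nM final | schedule = compound with beads 12 min RT, then probe 1 h RT | signal = HyperCyt-sampled flow cytometry, FL1 channel, ex 488/em 535 nm | read-out = percent response from loss of bead-bound FITC fluorescence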
Rin1-Abl PPI inh – human Rin1-Abl interaction inhibition | TR-FRET Rin1/Abl binding, biochemical | actives 0.4% (n = 360,000) | inhibition, % at 7.35 µM | P00519+Q13671 | AID 588664; in the data active means inhibition above about 5%, passing the limit was not always enough
SKN-1 inh – blocks SKN-1 activity in C. elegans; C. elegans VP596 Pgst-4::GFP/RFP ratio, acrylamide-induced, 24 h; inhibition, % at 21.8 µM; actives 0.49% (n = 360,000); AID 624304;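 active means interference check ratio from 0.5 to 1.5 plus GFP to RFP signal ratio inhibition reaching or exceeding a fixed threshold, cut at about 30% in these data, passing the limit was not always enough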
Tb MetRS inh – blocks T. brucei methionyl-tRNA synthetase activity; purified T. brucei MetRS, ATP depletion, Kinase-Glo luminescence; AID 624268; inhibition, % at 11.9 µM; actives 0.4% (n = 360,000);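 active means inhibition above a per-plate cutoff of the control wells' mean inhibition plus 3 SD, cut at about 5.5% in these data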;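 further: 0% = DMSO wells median and 100% = median of wells with control inhibitor compound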
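Test system – parasite MetRS enzyme · Reagent – substrates ATP, L-methionine and bulk Escherichia coli tRNA · Doses – 11.9 µM compound single dose, 0.9% DMSO · Times – 15 min enzyme-compound preincubation, 2 h reaction, 10 min detection, 25 °C · Signal – Kinase-Glo luminescence, ATP depletion format · Controls – DMSO-only wells as low control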
MT1-MMP act inh – MT1-MMP (human) activation inhibition. P50281. HT1080 RFP-PRO-GFP cells, GFP/RFP ratio fluorescence, overnight; percent of plate control window, DMSO zero. GFP/RFP ratio change, % at 20 µM. actives 0.061% (n = 360,000). AID 651647;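 active means GFP/RFP ratio change of at least 30% with cell ATP level not reduced by more than half and red fluorescence within 50% of control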
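Assay system: HT1080 RFP-PRO-GFP cells. Benchmarks: DMSO vehicle wells and RFP-L50D-GFP reporter cell wells. Times: overnight cell settling, then overnight compound exposure, 37 °C, 5% CO2. Compound: 20 µM single dose, 1% DMSO. Read-out basis: GFP/RFP fluorescence ratio.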
Arr AP2 CP1 – blocks beta-arrestin peptide binding to human AP2 | shares compounds with Arr AP2 block | GST-AP2 beads, FITC arrestin peptide binding, flow cytometry; GST-fused beta2-adaptin appendage, R879A mutant | inhibition, % at 10 µM | actives 2% (n = 1,300) | AID 504908;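 active means inhibition above a set limit, roughly 3 SD of non-fluorescent compound noise, cut at about 38% in these data; inactive means inhibition at or below that limit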;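 further: loss of bead fluorescence from 50 nM FITC arrestin peptide bound to appendage; 0% = negative control wells and 100% = excess unlabelled arrestin peptide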
Target sequence (P63010 whole entry, looked up, the tested form may be a part, one chain of several): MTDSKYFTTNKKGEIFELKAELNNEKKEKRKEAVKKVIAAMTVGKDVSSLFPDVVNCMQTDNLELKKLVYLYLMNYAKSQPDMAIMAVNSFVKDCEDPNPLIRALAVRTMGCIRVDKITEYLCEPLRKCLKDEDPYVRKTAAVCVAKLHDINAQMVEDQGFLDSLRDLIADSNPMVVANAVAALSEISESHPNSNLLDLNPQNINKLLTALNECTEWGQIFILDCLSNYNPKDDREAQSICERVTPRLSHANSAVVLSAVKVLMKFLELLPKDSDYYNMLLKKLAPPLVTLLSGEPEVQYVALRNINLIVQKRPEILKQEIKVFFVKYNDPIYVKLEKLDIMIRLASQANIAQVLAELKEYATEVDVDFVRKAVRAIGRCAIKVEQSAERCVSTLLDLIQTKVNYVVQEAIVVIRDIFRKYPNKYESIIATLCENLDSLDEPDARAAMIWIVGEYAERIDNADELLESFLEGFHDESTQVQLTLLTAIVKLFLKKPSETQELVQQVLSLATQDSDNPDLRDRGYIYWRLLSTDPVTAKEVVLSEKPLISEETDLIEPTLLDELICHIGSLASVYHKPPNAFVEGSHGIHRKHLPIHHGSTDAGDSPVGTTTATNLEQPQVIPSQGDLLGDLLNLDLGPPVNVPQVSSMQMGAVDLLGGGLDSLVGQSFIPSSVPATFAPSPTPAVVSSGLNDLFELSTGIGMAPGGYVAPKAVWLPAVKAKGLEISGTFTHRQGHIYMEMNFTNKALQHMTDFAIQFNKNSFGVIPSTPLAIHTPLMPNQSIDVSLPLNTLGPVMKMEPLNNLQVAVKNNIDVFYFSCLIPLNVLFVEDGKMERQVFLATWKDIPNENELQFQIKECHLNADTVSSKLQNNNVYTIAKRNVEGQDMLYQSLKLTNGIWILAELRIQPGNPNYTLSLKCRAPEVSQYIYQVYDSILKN
GST-FITC bead – GST-GSH bead binding interference, counter-screen; GST-fluorescein binding to GSH beads, fluorescence; AID 588338; actives 2% (n = 1,300); shares compounds with Arr AP2 block; inhibition, % at 10 µM;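 active means inhibition above 50%, about 3 SD of the inhibition seen with non-fluorescent compounds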;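 further: fluorescein maleimide labelled GST captured on 4 micron glutathione beads; higher means more loss of bead fluorescence from quenching or blocked binding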
* = called active by the depositor.

`COc1ccc(NC(=O)CCCC(=O)c2ccccc2)cc1OC` gave Arr AP2 block 61*, Rin1-Abl PPI inh -1, SKN-1 inh -17, Tb MetRS inh -1, MT1-MMP act inh 6, Arr AP2 CP1 -7 and GST-FITC bead -7.
CC(C)(O)C#Cc1ccc(C(=O)N2CCCC(CNS(=O)(=O)c3cccs3)C2)o1 (stereo not given) was read as Arr AP2 block 61*, Rin1-Abl PPI inh 1, SKN-1 inh 19, Tb MetRS inh 0, MT1-MMP act inh -2, Arr AP2 CP1 -9 and GST-FITC bead 3.
O=C(Nc1ccc(NC(=S)NC(=O)c2ccccc2Cl)cc1)c1cccc(Cl)c1 was read as Arr AP2 block 59*, Rin1-Abl PPI inh 4, SKN-1 inh 8, Tb MetRS inh 0, MT1-MMP act inh 4, Arr AP2 CP1 9 and GST-FITC bead 0.
Screening Cc1cccc(NC(=O)Nc2cnccn2)c1C returned Arr AP2 block -5, Rin1-Abl PPI inh 4, SKN-1 inh 15, Tb MetRS inh -1, MT1-MMP act inh -1, Arr AP2 CP1 -8 and GST-FITC bead -5.
`CC(C)OC(=O)CSc1nc(Cc2ccccc2)nc2ccccc12` gave Arr AP2 block 71*, Rin1-Abl PPI inh 0, SKN-1 inh -19, Tb MetRS inh -1, MT1-MMP act inh -4, Arr AP2 CP1 -11 and GST-FITC bead 0.
Screening Cc1cccc(-n2nc(C)c3c2NC2=C(C(=O)CCC2)C3c2ccccn2)c1 (stereo not given) returned Arr AP2 block 13, Rin1-Abl PPI inh -2, SKN-1 inh -5, Tb MetRS inh 0 and MT1-MMP act inh -2.
`CCN(CC)C(=O)CSc1nc2ncc(Br)cc2[nH]1` gave Arr AP2 block -4, Rin1-Abl PPI inh 3, SKN-1 inh 14, Tb MetRS inh 2 and MT1-MMP act inh 0.
For Brc1ccccc1CN1CCN(Cc2c[nH]c3ccccc23)CC1 the results were Arr AP2 block 16.
`COC(=O)C1=C(C(C)=O)C(c2ccc(C(=O)OC)cc2)n2nnnc2N1` (stereo not given) gave Arr AP2 block 100*, Rin1-Abl PPI inh 3, SKN-1 inh -7, Tb MetRS inh 0, MT1-MMP act inh 3, Arr AP2 CP1 4 and GST-FITC bead -5.
Screening Cc1cc(NC(=O)CCC(=O)N(Cc2cccnc2)C(C(=O)NC(C)(C)C)c2ccccc2Cl)no1 (stereo not given) returned Arr AP2 block 57*, Rin1-Abl PPI inh 0, SKN-1 inh 6, Tb MetRS inh 0, MT1-MMP act inh 1, Arr AP2 CP1 -11 and GST-FITC bead 3.
`COc1ccc(CNc2ncnc3c2[nH]c2cc(OC)c(OC)cc23)cc1` gave Arr AP2 block 1, Rin1-Abl PPI inh 2, SKN-1 inh 9, Tb MetRS inh 0 and MT1-MMP act inh 14.
For Cc1ccc(NC(=O)CSc2nnc(CN3CCOCC3)n2C)cc1C the results were Arr AP2 block -3, Rin1-Abl PPI inh 4, SKN-1 inh 19, Tb MetRS inh 0 and MT1-MMP act inh -4.
Screening O=C(Cn1cc(C(F)(F)F)ccc1=O)N1CCc2ccccc21 returned Arr AP2 block 65*, Rin1-Abl PPI inh 0, SKN-1 inh -2, Tb MetRS inh 0, MT1-MMP act inh 0, Arr AP2 CP1 -11 and GST-FITC bead -3.
For CN1/C(=C\C(=S)NC(=O)c2cccc(Br)c2)C(C)(C)c2ccccc21 the results were Arr AP2 block 41, Rin1-Abl PPI inh -1, SKN-1 inh 59, Tb MetRS inh 0 and MT1-MMP act inh 58.
`Clc1ccc(N2CCN(c3cnc4ccccc4n3)CC2)cc1` gave Arr AP2 block 2, Rin1-Abl PPI inh -2, SKN-1 inh 33, Tb MetRS inh 0 and MT1-MMP act inh 1.
For O=C(Nc1c(Cl)cc2c(c1Cl)Cc1cc([N+](=O)[O-])ccc1-2)C(Cl)Cl the results were Arr AP2 block -9, Rin1-Abl PPI inh -3, SKN-1 inh 18, Tb MetRS inh 0 and MT1-MMP act inh -1.
For CCCCCOc1ccc(NC(=O)CSc2cccc3cccnc23)cc1 the results were Arr AP2 block 107*, Rin1-Abl PPI inh 3, SKN-1 inh 4, Tb MetRS inh -1, MT1-MMP act inh -2, Arr AP2 CP1 4 and GST-FITC bead -4.
Screening CCn1nc(NS(=O)(=O)c2ccccc2)c2cc3cc(C)ccc3nc21 returned Arr AP2 block 62*, Rin1-Abl PPI inh 0, SKN-1 inh -18, Tb MetRS inh 0, MT1-MMP act inh 6, Arr AP2 CP1 3 and GST-FITC bead 2.
COc1ccccc1NC(=O)c1csc2c1CCCC2 was read as Arr AP2 block -5, Rin1-Abl PPI inh -3, SKN-1 inh -15, Tb MetRS inh 0 and MT1-MMP act inh -2.
Screening COc1ccc(Br)cc1CNC(=O)CCNC(=O)Cn1ccc2ccccc2c1=O returned Arr AP2 block 57*, Rin1-Abl PPI inh -1, SKN-1 inh 1, Tb MetRS inh -1, MT1-MMP act inh 0, Arr AP2 CP1 1 and GST-FITC bead 0.
Screening O=C(CSc1nc2ccc([N+](=O)[O-])cc2[nH]1)c1ccc2ccccc2c1 returned Arr AP2 block 106*, Rin1-Abl PPI inh -3, SKN-1 inh 10, Tb MetRS inh 1, MT1-MMP act inh 3, Arr AP2 CP1 -5 and GST-FITC bead 4.
`COc1ccc(S(=O)(=O)N2CCCC(C(=O)N3CCCC3)C2)cc1OC` (stereo not given) gave Arr AP2 block 69*, Rin1-Abl PPI inh 3, SKN-1 inh -1, Tb MetRS inh 0, MT1-MMP act inh 3, Arr AP2 CP1 -9 and GST-FITC bead -10.
For CNc1cccc2c1C(=O)c1ccccc1C2=O the results were Arr AP2 block 67*, Rin1-Abl PPI inh -8, SKN-1 inh 45*, Tb MetRS inh -1, MT1-MMP act inh 25, Arr AP2 CP1 3 and GST-FITC bead 3.
`O=C(Nc1cccc(-c2csc(Nc3cccc(C(F)(F)F)c3)n2)c1)c1ccccc1` gave Arr AP2 block -2, Rin1-Abl PPI inh 1, SKN-1 inh 17, Tb MetRS inh 0 and MT1-MMP act inh 7.

Compound activity (PubChem BioAssay)
